Source: PubChem
A selection follows.
Apaf-1 act – activators of human Apaf-1 apoptosome, primary screen, biochemical, DEVD-Rh110 fluorescence, uHTS; Apaf-1 apoptosome caspase-3 activation; hits give low values; activity change, negative = activation, % at 20 µM; hit rate 0.31% among 330,000;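 active = activity change at or below -40% at 20 µM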
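Material: reconstituted apoptosome of Apaf-1, cytochrome c, caspase-9, procaspase-3; times: 30 min preincubation, 50 min reaction, room temperature; measured by: fluorescence, 540 nm emission, 480 nm excitation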
Rh110 act interf – Rh110 fluorescence interference by putative Apaf-1 activators, confirmation, artefact control for Apaf-1 activator project, biochemical, 20 µM; shares compounds with Apaf-1 act; quenched caspase reaction, Ex480/Em540; fluorescence interference (activity change), % at 20 µM, hits read low; 980 tested, under 10 active; AID 504616, 2011;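 active = mean activity change at or below -40% when tested at 20 µM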
Apaf-1 act conf – Apaf-1 activators, single-dose retest, confirmation, biochemical, fluorescence, DEVD-Rh110, 20 µM | hit rate 5% among 980 | reconstituted apoptosome caspase-3 activity; hits give low values | activity change, negative = activation, % at 20 µM | shares compounds with Apaf-1 act;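 active = mean activity change at or below -40%, meaning activation of 40% or more, at 20 µM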
Fluor interf act – fluorescence interference of Apaf-1 activator hits, dose response, artefact control for Apaf-1 activator project; 55 tested, under 10 active; shares compounds with Apaf-1 act; fluorescence interference counterscreen, Apaf-1 activator assay; AID 588592, 2011; EC50, µM; call rule not given here
The depositor's hits bear a star; · = no result given.

SMILES | Apaf-1 act | Rh110 act interf | Apaf-1 act conf | others
Cc1ccccc1-c1cc2c(nn1)-c1ccccc1C2=O | 97.1 | · | ·
O=C(c1ccc(Cl)c(S(=O)(=O)N2CCCCCC2)c1)N1CCCC(C(F)(F)F)C1 (stereo not drawn) | 59.6 | · | ·
O=C(CN1CCN(Cc2ccccc2)CC1)Nc1cccc(S(=O)(=O)N2CCCCCC2)c1 | -173.5* | 10.5 | 14.7
COc1ccc(CCN2C(=O)c3[nH]nc(-c4ccccc4O)c3C2c2cccc(Cl)c2)cc1 (stereo not drawn) | 40.9 | · | ·
CCO/C=C1/C(=O)N(Cc2ccccc2)C(=O)c2ccccc21 | 61.7 | · | ·
COc1ccccc1NC1=C(N2CCCCC2)C(=O)c2ccccc2C1=O | 95.0 | · | ·
O=C(/C=C/Nc1ccc(F)c(F)c1)c1ccc(Br)cc1 | -103.2* | 3.6 | 14.7
Nc1ccc2nn(-c3ccc(F)cc3)nc2c1 | 87.9 | · | ·
Cc1cc(C(=O)N/N=C/c2c(C)[nH]n(-c3ccccc3)c2=O)n[nH]1 | 76.7 | · | ·
CCCN(CC(=O)Nc1ccccc1C)C(=O)COc1ccc2c(c1)CCC2 | 60.0 | · | ·
COc1cc(OC)c2c(-c3ccccc3)cc(=O)oc2c1C(CCN1CCCCC1)c1ccc(N(C)C)cc1 (stereo not drawn) | 54.4 | · | ·
C[n+]1cccc2c(Br)ccc([O-])c21 | 98.2 | · | ·
N#CCCn1cc(C(CC(=O)c2ccc(Br)cc2)C(=O)O)c2ccccc21 (stereo not drawn) | -67.4* | 9.8 | -48.4* | Fluor interf act=>100
CCOC(=O)C1CCN(C(=O)c2c(C)oc3c2C(=O)c2ccccc2C3=O)CC1 | 48.4 | · | ·
Cc1nc(Nc2cnc(/C=C/c3cc(C(=O)Nc4cccc(C(F)(F)F)c4)ccc3C)cn2)cc(N2CCNCC2)n1 | 74.7 | · | ·
CCN(CC)CCN(C(=O)c1ccc(C(C)=O)cc1)c1nc2ccc(Cl)cc2s1 | -328.6* | 11.3 | 22.5
N/C(=N\OC(=O)c1ccc(Cl)c([N+](=O)[O-])c1)c1ccccc1 | -57.3* | 7.3 | 13.9
OCCN1CCN(CC/C=C2/c3ccccc3Sc3ccc(Cl)cc32)CC1 | 43.4 | · | ·
COCCNC(=O)c1cc2nc(-c3ccccc3)cc(C)n2n1 | -169.1* | 12.2 | 13.6
Cc1[nH]n(-c2ccccc2)c(=O)c1/C=N\NC(=O)C1COc2ccccc2O1 (stereo not drawn) | 53.9 | · | ·
Cc1ccc(C)c(NC(=S)Nc2cccc3cnccc23)c1 | 95.7 | · | ·
COc1ccc(NC(=O)NNc2cc(N3CCOCC3)nc(N3CCOCC3)n2)cc1 | 51.6 | · | ·
O=C1NC2=C(CCc3ccccc32)C(c2ccccc2)N1 (stereo not drawn) | 91.5 | · | ·
CNC[C@@H]1Oc2ccc(NS(=O)(=O)c3ccc(Cl)cc3)cc2C(=O)N([C@H](C)CO)C[C@@H]1C | 45.1 | · | ·
CCN(CC(=O)Nc1ccccc1OC)C(=O)c1ccccc1Sc1ccccc1C#N | 58.3 | · | ·
SMILES | Apaf-1 act | Rh110 act interf | Apaf-1 act conf | others
O=C(NCc1cccs1)c1cccc(S(=O)(=O)N2CCCCC2)c1 | 54.8 | · | ·
Cc1ccc2nc(N(CCCN(C)C)C(=O)c3ccc(S(=O)(=O)N4CCc5ccccc5C4)cc3)sc2c1 | 53.0 | · | ·
O=[N+]([O-])c1ccc(C=Nc2cccc3ccccc23)s1 | 68.1 | · | ·
C[C@@H]1CN([C@@H](C)CO)C(=O)c2cc(NC(=O)Nc3ccc(F)cc3)ccc2O[C@@H]1CN(C)Cc1ccc(Oc2ccccc2)cc1 | 41.8 | · | ·
Cn1ccnc1C(O)c1ccc(OCc2ccccc2)cc1 (stereo not drawn) | -354.7* | 6.5 | 0.9
CC1=NN(c2ccc(C)c(C)c2)C(=O)/C1=C/c1ccc2c(c1)n(C)c(=O)n2C | 93.7 | · | ·
CS(=O)(=O)N(CC(=O)Nc1c(F)cccc1F)Cc1ccccc1 | -58.8* | 6.5 | 14.0
CC(C)(CS(=O)(=O)[O-])NC(=O)CC[N+](C)(C)CCO | -597.6* | 7.6 | -128.0* | Fluor interf act=>100
CC(C)(C)OC(=O)[C@H](Cc1ccccc1)NC(=O)c1nc[nH]c1C(=O)N[C@@H](CCCCN)C(=O)OC(C)(C)C | 50.9 | · | ·
COc1ccc(N)cc1-n1c(C)ccc1C | 83.7 | · | ·
CN1CCc2cc3c(c4c2[C@H]1[C@H](O)c1ccccc1-4)OCO3 | 48.2 | · | ·
CNc1cc(C)c(C#N)c2nc3ccccc3n12 | -58.1* | 6.8 | 2.6
Cc1ccc(NC(=O)c2ncn(CC(=O)N[C@H](CO)Cc3c[nH]c4ccccc34)n2)cc1C | 74.3 | · | ·
Cc1cc(O)c2c(c1O)C(=O)[C@]13C(=C2O)C(=O)[C@@H]2[C@@H](O)[C@H]1[C@@H]1[C@H](O)[C@H]3C(=O)C3=C(O)c4c(O)cc(C)c(O)c4C(=O)[C@]312 | 68.5 | · | ·
Cc1cccc(N(Cc2ccccc2)C(=O)C2CCN(C(=O)c3ccccc3C)CC2)c1 | 48.5 | · | ·
CN(Cc1c(F)cccc1Cl)C(=O)c1ccc(COc2ccccc2)cc1 | 53.4 | · | ·
CCC(=O)NC1=C(Cl)C(=O)C(NC(=O)CC)=C(Cl)C1=O | 70.7 | · | ·
CSc1nc2c(c(=O)[nH]c(=O)n2C)n1Cc1ccccc1 | -47.5* | 3.4 | 13.0
CCc1ccccc1NC(=O)CCNS(=O)(=O)c1cc(Br)cnc1N | 48.7 | · | ·
CC(=O)OC1=C(O)C(=O)c2ccccc2C1=O | 59.0 | · | ·
COc1cccc(C(=O)NN2C(=S)N(c3ccccc3)C(=O)C2CC(N)=O)c1 (stereo not drawn) | -83.1* | -7.7 | 11.1
Clc1ccc(-c2ccc(CNCC3CCCO3)o2)cc1 (stereo not drawn) | -130.6* | 5.1 | 2.5
O=c1[nH]c2ccc(S(=O)(=O)Nc3ccc(-c4nnc5n4CCCCC5)cc3)cc2o1 | -153.8* | 6.2 | 16.4
COc1ccccc1N1CCN(C(=O)c2ccc3c(Cl)c4c(nc3c2)CCCC4)CC1 | 41.2 | · | ·
O=C(Cc1ccccc1)NC1(O)C(=O)c2ccccc2C1=O | 85.4 | · | ·
SMILES | Apaf-1 act | Rh110 act interf | Apaf-1 act conf | others
CCC(CO)Oc1cc(NCc2cccnc2)c2ncn(C(C)C)c2c1 (stereo not drawn) | 62.5 | · | ·
Cn1c(=O)oc2cc(S(=O)(=O)Nc3ccccc3O)ccc21 | -46.2* | 9.7 | 14.3
CN(C)C/C=C/C(=O)Nc1cccc(-c2c[nH]c3ncnc(Oc4ccc(NC(=O)CC(=O)Nc5ccc(F)cc5)cc4F)c23)c1 | 63.0 | · | ·
Cc1ccc(NC(=S)Nc2cccc3ccccc23)cc1F | 88.9 | · | ·
O=C(c1ccccc1)c1coc2c1C(=O)c1ccccc1C2=O | 63.6 | · | ·
Cc1ccc(-c2noc(CCC(=O)N3CCN(c4cccc(C(F)(F)F)c4)CC3)n2)cc1 | 42.1 | · | ·
CC(=O)[C@H]1[C@H](c2cccc(Cl)c2)C(C#N)(C#N)[C@@H]2c3ccccc3C=CN21 | 55.9 | · | ·
O=[N+]([O-])c1cccc(C2(O)COc3ccccc3O2)c1 (stereo not drawn) | -83.5* | 5.1 | 11.3
CCCCCNC(=O)c1cn(CC)c2cc(N3CCN(C)CC3)c(F)cc2c1=O | -72.1* | 5.3 | 13.9
COc1cccc2c1C(=O)c1c(O)c3c(c(O)c1C2=O)C[C@@](O)(C(=O)CO)C[C@@H]3O[C@H]1C[C@H](N)[C@@H](O)[C@H](C)O1 | 55.8 | · | ·
Clc1ccc(C2=Nn3c(nnc3-c3n[nH]c4c3CCC4)SC2)cc1Cl | 42.9 | · | ·
